Experimental data gathered from unrelated publications.
Each line is one published result; the experiments were not run side by side.
Observed: cell growth or viability

| Structure (SMILES) | cell line | method | time | IC50 |
| --- | --- | --- | --- | --- |
| CC(C)(C)C1=CC(=NNC(=O)C2CCCCC2)C=C(C(C)(C)C)C1=O | human Fibroblast | resazurin | 24 h | > 100 µM |
| CC1(C)CC[C@]2(C(=O)O)CC[C@]3(C)C(=CC[C@@H]4[C@@]5(C)CC[C@H](O)C(C)(C)[C@@H]5CC[C@]43C)[C@@H]2C1 | SGC-7901 | MTT | 48 h | 52.7 µM |
| O=C(NCCc1c[nH]c2ccccc12)C(=O)c1c[nH]c2ccc(F)cc12 | C4-2 | MTT |  | > 100 µM |
| COc1cc([C@@H]2c3cc4c(cc3[C@@H](O[C@@H]3O[C@@H]5CO[C@@H](C)O[C@H]5[C@H](O)[C@H]3O)[C@H]3COC(=O)[C@H]23)OCO4)cc(OC)c1O | BEAS-2B |  |  | 11.2 µM |
| C=C(C)C(=O)Nc1ccc(-c2c(-c3ccc(Oc4nccc(C)n4)c(F)c3)c3c(N)ncnc3n2C)cc1 | RT-112 | ATP luminescence | 96 h | 0.212 µM |
| COc1ccc2c(c1OC)C(=O)O[C@@H]2[C@H]1c2c(cc3c(c2OC)OCO3)CCN1C | HN-6 |  | 72 h | 16.3 µM |
| O=C1NC(=NCc2cccs2)S/C1=C\c1ccc2ncccc2c1 | LOX IMVI |  |  | 4.4 µM |
| Cn1cc(C(=O)C(=O)NCCc2c[nH]c3ccccc23)c2ccccc21 | C4-2 | MTT |  | > 100 µM |
| O=C1Nc2ccc(Cl)cc2[C@@](C#CC2CC2)(C(F)(F)F)O1 | HN-6 |  | 72 h | 18.7 µM |
| COC(=O)CN=c1scc(-c2ccccc2)n1-c1ccccc1 | Panc 02.03 | MTT | 72 h | 81.5 µM |
| COc1ccc2[nH]cc(S(C)(=O)=Nc3cc(OC)c(OC)c(OC)c3)c2c1 (centres unmarked) | C4-2 | MTT | 48 h | > 40 µM |
| COc1c(O)cc2c(c1O)C(=O)c1c(cc(C)c(O)c1OC)C2=O | HK-2 | MTT | 24 h | > 500 µM |
| COc1nc(OCc2cccc(-c3ccccc3)c2C)ccc1CNCCNC(C)=O | HK-2 | MTT |  | 1.9 µM |
| COc1cccc2c1C(=O)c1c(O)c3c(c(O)c1C2=O)C[C@@](O)(C(=O)CO)C[C@@H]3O[C@H]1C[C@H](N)[C@H](O)[C@H](C)O1 | SGC-7901 | MTT | 48 h | 0.13 µM |
| CCN1C(=O)N(c2c(F)c(OC)cc(OC)c2F)Cc2cnc3[nH]c(CN4CCOCC4)cc3c21 | KATO III | ATP luminescence | 96 h | 0.00148 µM |
| O=C(O)CCCc1ccccc1 | BCPAP | MTT | 72 h | > 50 µM |
| COc1cc2nc(N3CCN(C(=O)c4ccco4)[C@H]4CCCC[C@H]43)nc(N)c2cc1OC (racemic) | HN-6 |  | 72 h | 15.6 µM |
| CCN1CCN(c2ccc(Nc3cc(N(C)C(=O)Nc4c(Cl)c(OC)cc(OC)c4Cl)ncn3)cc2)CC1 | RT-112 | ATP luminescence | 96 h | 0.0117 µM |
| COc1cc(O)c2c(c1)C(=O)c1cc(C)cc(O)c1C2=O | HK-2 | MTT | 24 h | > 500 µM |

| Structure (SMILES) | cell line | method | time | IC50 |
| --- | --- | --- | --- | --- |
| Nc1c2c(nc3ccccc13)CCCC2O (centres unmarked) | HN-6 |  | 72 h | > 20 µM |
| CC(C)C[C@H](NC(=O)[C@H](Cc1ccccc1)NC(=O)c1cnccn1)B(O)O | A2058 | ATP luminescence |  | 0.013 µM |
| CCCCc1ccc2[nH]c(NC(=O)OC)nc2c1 | HN-6 |  | 72 h | 0.126 µM |
| COc1ccc(Oc2ccccc2NC(=O)CNC(=O)c2cccc3ccccc23)cc1 | SK-N-DZ |  |  | 0.271 µM |
| COc1ccc2c(C(=O)C(=O)NCCc3c[nH]c4ccccc34)c[nH]c2c1 | C4-2 | MTT |  | > 100 µM |
| O=C(O)c1cc(O)c2c(c1)C(=O)c1cccc(O[C@@H]3O[C@H](CO)[C@@H](O)[C@H](O)[C@H]3O)c1C2=O | HK-2 | MTT | 24 h | > 500 µM |
| Nc1ccc(Cl)c[n+]1[Pt-2]([Cl])([Cl])[n+]1cc(Cl)ccc1N | BEAS-2B | MTT | 24 h | 10.3 µM |
| COC(=O)CN=c1scc(-c2ccccc2)n1-c1ccccc1[N+](=O)[O-] | Panc 02.03 | MTT | 72 h | > 100 µM |
| COc1ccc(CCN(C)CCc2ccc(OC)c(OC)c2)cc1OC | HN-6 |  | 72 h | > 20 µM |
| N=C(N)c1ccc(N=Nc2c(O)ccc3cc(O)ccc23)cc1 | MDA-MB-468 | MTT |  | 20 µM |
| COc1cccc2c1C(=O)c1c(O)c3c(c(O)c1C2=O)C[C@@](O)(C(=O)CO)C[C@@H]3O[C@H]1C[C@H](N)[C@H](O)[C@H](C)O1 | KATO III | MTT | 48 h | 0.71 µg/mL |
| COc1cc(Nc2nccc(-c3cnn4nc(OC)ccc34)n2)cc(C(F)(F)F)c1 | RERF-LC-Ad2 | ATP luminescence |  | 0.36 µM |
| CC(C)(C)C1=CC(=NNc2ccc(C#N)cc2)C=C(C(C)(C)C)C1=O | human Fibroblast | resazurin | 24 h | > 100 µM |
| COC(C)(C)CCC[C@](C)(O)[C@H]1CC[C@]2(C)[C@@H]1[C@H](O)C[C@@H]1[C@@]3(C)CC[C@H](O)C(C)(C)[C@@H]3CC[C@]12C | BEAS-2B | MTT | 72 h | 24.6 µM |
| Cc1ccc(C(=O)Nc2ccc(Oc3cc4cnn(C)c4cc3-c3cn[nH]c3)c(F)c2)c(=O)n1-c1ccc(F)cc1 | KATO III | ATP luminescence |  | 0.354 µM |
| CCN(CC)CCNC(=O)COc1ccc(OC)cc1 | HN-6 |  | 72 h | > 20 µM |
| CN1CCN(c2ccc3nc(-c4c(N)c5c(F)cccc5[nH]c4=O)[nH]c3c2)CC1 | RT-112 | MTT | 5 days | 0.2 µM |
| O=C(CNC(=O)c1cccc2ccccc12)Nc1ccccc1Oc1ccc(O)cc1 | SK-N-DZ |  |  | 0.467 µM |
| CC(=O)CC(c1ccccc1)c1c(O)c2ccccc2oc1=O (centres unmarked) | HN-6 |  | 72 h | > 20 µM |
